# Laboratory results published in ChEMBL document CHEMBL1149089, “Evaluation of potent and selective small-molecule antagonists for the CXCR2 chemokine receptor” (J Med Chem, 2004).
# Columns and labels:
# [1] = target: T1, C-X-C chemokine receptor type 1 (Homo sapiens, UniProt P25024); assay: Inhibition of binding of IL-8 to membranes of cloned CXC chemokine receptor 1 expressed in CHO Cells using [125I]IL-8 radioligand
# T1 sequence (P25024 whole entry): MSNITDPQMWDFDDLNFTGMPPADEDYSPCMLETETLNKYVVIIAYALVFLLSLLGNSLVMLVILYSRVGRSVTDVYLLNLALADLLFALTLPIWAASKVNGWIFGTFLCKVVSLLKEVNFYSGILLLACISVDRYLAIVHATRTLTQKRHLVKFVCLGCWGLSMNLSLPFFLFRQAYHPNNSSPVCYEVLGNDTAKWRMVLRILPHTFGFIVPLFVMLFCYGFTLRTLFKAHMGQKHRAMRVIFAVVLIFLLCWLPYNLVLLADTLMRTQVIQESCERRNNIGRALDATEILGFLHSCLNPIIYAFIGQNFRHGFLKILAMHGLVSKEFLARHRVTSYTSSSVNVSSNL
# Procedure, shortened: (§1)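 Membranes from CHO cells stably expressing CXCR1 or CXCR2; competition against radiolabeled human recombinant [125I]IL-8; IC50 given as mean ± SEM of three individual experiments.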
# [2] = target: T2, C-X-C chemokine receptor type 2 (Homo sapiens, UniProt P25025); assay: Inhibition of binding of IL-8 to membranes of cloned CXC chemokine receptor 2 expressed in CHO Cells using [125I]IL-8 radioligand; procedure, shortened: as §1
# T2 sequence (P25025 whole entry): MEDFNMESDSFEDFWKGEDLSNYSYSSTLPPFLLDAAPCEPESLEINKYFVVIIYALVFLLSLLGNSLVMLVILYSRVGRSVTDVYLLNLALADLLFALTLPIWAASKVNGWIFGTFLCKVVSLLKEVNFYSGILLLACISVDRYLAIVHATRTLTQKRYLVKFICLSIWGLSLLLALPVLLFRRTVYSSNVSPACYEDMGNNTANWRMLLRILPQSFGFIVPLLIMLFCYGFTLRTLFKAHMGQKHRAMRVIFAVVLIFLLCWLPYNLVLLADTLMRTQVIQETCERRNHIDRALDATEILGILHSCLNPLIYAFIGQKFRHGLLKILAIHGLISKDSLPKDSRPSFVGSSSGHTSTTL
# [3] = species: Homo sapiens; assay: Compound was evaluated for GROalpha-mediated calcium mobilization in human polymorphonuclear neutrophils(PMNs); assay type: functional
# Procedure, shortened: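 Human neutrophils stimulated with GROα, the CXCR2-selective ligand; calcium mobilization measured; mean ± SEM of at least three separate determinations.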
# [4] = system: Oryctolagus cuniculus; assay: Compound was evaluated for inhibition of topical model of delayed type hypersensitivity (DTH) at a dose of 1000 ug in rabbits; assay type: functional
# Procedure, shortened: (§2)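 Rabbits sensitized by complete Freund's adjuvant injected in the nape of the neck; challenged intradermally 5 weeks later with tuberculin (10 units PPD). Compound in methanol (50 µL) or methanol vehicle applied topically to PPD sites 5 min after challenge and reapplied 4 h later. Skin-fold thickness at challenge site measured 48 h after challenge; % inhibition versus vehicle.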
# [5] = system: Oryctolagus cuniculus; assay: Compound was evaluated for inhibition of topical model of delayed type hypersensitivity (DTH) at a dose of 500 ug in rabbits; assay type: functional
# Procedure, shortened: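 Rabbits sensitized by complete Freund's adjuvant injection in the nape of the neck, then challenged intradermally 5 weeks later with tuberculin (10 units PPD). At 5 min post-challenge, compound in methanol (50 µL) or methanol vehicle was applied topically to PPD sites and reapplied 4 h later. Skin-fold thickness at the challenge site was read 48 h after PPD; % inhibition reported.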
# [6] = system: Oryctolagus cuniculus; assay: Compound was evaluated for inhibition of topical model of delayed type hypersensitivity (DTH) at a dose of 62.5 ug in rabbits; assay type: functional; procedure, shortened: as §2
SMILES,IC50 [1] [nM],IC50 [2] [nM],IC50 [3] [nM],Inhibition [4] [%],Inhibition [5] [%],Inhibition [6] [%]
O=C(Nc1ccccc1)Nc1ccc([N+](=O)[O-])cc1O,18200,320,339,–,–,–
N#Cc1ccc(NC(=O)Nc2ccccc2Br)c(O)c1Cl,4200,22,2.6,–,–,–
N#Cc1ccc(NC(=O)Nc2ccccc2)c(O)c1,21000,200,120,21,–,–
O=C(Nc1ccccc1)Nc1cccc([N+](=O)[O-])c1O,33200,860,511,–,–,–
N#Cc1ccc(NC(=O)Nc2ccccc2Br)c(O)c1Br,2600,6,0.79,–,33,–
N#Cc1c(Cl)ccc(NC(=O)Nc2ccccc2Br)c1O,11100,57,7.5,–,–,3
O=C(Nc1ccccc1)Nc1cc([N+](=O)[O-])ccc1O,46200,10900,13800,–,–,–
N#Cc1ccc(NC(=O)Nc2ccccc2Br)c(O)c1,15100,25,53,–,31,–
